Square brackets hold non-standard residues; d marks the D form. Peptide text beside a SMILES is read from it. dPhe(4-Cl) = N[C@H](Cc1ccc(Cl)cc1)C(=O)O; dPhe(4-F) = N[C@H](Cc1ccc(F)cc1)C(=O)O; d2Nal = N[C@H](Cc1ccc2ccccc2c1)C(=O)O; Nle = CCCC[C@H](N)C(=O)O
Each compound was assayed against T1, Melanocortin receptor 4 (Homo sapiens, UniProt P32245) (assay: Agonist activity at human MC4R expressed in HEK293 cells after 3 mins by cAMP assay).
Assay type: functional, cell-based

T1 sequence (P32245 whole entry): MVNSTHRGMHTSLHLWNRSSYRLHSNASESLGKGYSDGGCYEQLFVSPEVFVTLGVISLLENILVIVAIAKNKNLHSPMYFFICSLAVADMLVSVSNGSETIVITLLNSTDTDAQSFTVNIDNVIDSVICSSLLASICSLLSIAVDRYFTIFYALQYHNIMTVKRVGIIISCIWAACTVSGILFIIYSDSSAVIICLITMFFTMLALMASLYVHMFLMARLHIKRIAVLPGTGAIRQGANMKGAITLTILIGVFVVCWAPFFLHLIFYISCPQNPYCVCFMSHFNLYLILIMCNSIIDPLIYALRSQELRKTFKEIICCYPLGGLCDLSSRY

| SMILES | EC50 [nM] |
| --- | --- |
| CCCC[C@H](NC(=O)[C@@H](Cc1ccc(F)cc1)NC(=O)[C@H](Cc1cnc[nH]1)NC(C)=O)C(=O)N[C@@H](Cc1c[nH]c2ccccc12)C(N)=O (Ac-H[dPhe(4-F)][Nle]W-NH2) | 280 |
| CCCC[C@H](NC(=O)[C@@H](Cc1ccc2ccccc2c1)NC(=O)[C@H](Cc1cnc[nH]1)NC(C)=O)C(=O)N[C@@H](Cc1c[nH]c2ccccc12)C(N)=O (Ac-H[d2Nal][Nle]W-NH2) | 133 |
| CCCC[C@H](NC(=O)[C@@H](Cc1ccc(Cl)cc1)NC(=O)[C@H](Cc1cnc[nH]1)NC(C)=O)C(=O)N[C@@H](Cc1c[nH]c2ccccc12)C(N)=O (Ac-H[dPhe(4-Cl)][Nle]W-NH2) | 17 |

What follows are compounds tested against T1, Melanocortin receptor 4 (assay: Displacement of [125I]-[Nle4,d-Phe7]-alpha-MSH from human MC4R expressed in HEK293 cells after 40 mins by gamma counting analysis).
Assay type: cell-based

| SMILES | IC50 [nM] |
| --- | --- |
| CCCC[C@H](NC(=O)[C@@H](Cc1ccc(F)cc1)NC(=O)[C@H](Cc1cnc[nH]1)NC(C)=O)C(=O)N[C@@H](Cc1c[nH]c2ccccc12)C(N)=O (Ac-H[dPhe(4-F)][Nle]W-NH2) | > 1000 |
| CCCC[C@H](NC(=O)[C@@H](Cc1ccc2ccccc2c1)NC(=O)[C@H](Cc1cnc[nH]1)NC(C)=O)C(=O)N[C@@H](Cc1c[nH]c2ccccc12)C(N)=O (Ac-H[d2Nal][Nle]W-NH2) | > 1000 |
| CCCC[C@H](NC(=O)[C@@H](Cc1ccc(Cl)cc1)NC(=O)[C@H](Cc1cnc[nH]1)NC(C)=O)C(=O)N[C@@H](Cc1c[nH]c2ccccc12)C(N)=O (Ac-H[dPhe(4-Cl)][Nle]W-NH2) | > 1000 |

What follows are compounds tested against T2, Melanocortin receptor 3 (Homo sapiens, UniProt P41968) (assay: Displacement of [125I]-[Nle4,d-Phe7]-alpha-MSH from human MC3R expressed in HEK293 cells after 40 mins by gamma counting analysis).
Assay type: cell-based

T2 sequence (P41968 whole entry): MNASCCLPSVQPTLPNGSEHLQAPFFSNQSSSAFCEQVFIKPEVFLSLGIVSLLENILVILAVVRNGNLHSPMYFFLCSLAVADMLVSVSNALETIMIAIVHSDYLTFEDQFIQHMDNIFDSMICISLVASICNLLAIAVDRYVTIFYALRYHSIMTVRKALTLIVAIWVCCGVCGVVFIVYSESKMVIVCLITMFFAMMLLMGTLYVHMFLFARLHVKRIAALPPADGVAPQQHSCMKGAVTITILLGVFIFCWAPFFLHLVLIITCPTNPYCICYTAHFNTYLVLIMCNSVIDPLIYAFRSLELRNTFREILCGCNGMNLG

| SMILES | IC50 [nM] |
| --- | --- |
| CCCC[C@H](NC(=O)[C@@H](Cc1ccc(F)cc1)NC(=O)[C@H](Cc1cnc[nH]1)NC(C)=O)C(=O)N[C@@H](Cc1c[nH]c2ccccc12)C(N)=O (Ac-H[dPhe(4-F)][Nle]W-NH2) | > 1000 |
| CCCC[C@H](NC(=O)[C@@H](Cc1ccc2ccccc2c1)NC(=O)[C@H](Cc1cnc[nH]1)NC(C)=O)C(=O)N[C@@H](Cc1c[nH]c2ccccc12)C(N)=O (Ac-H[d2Nal][Nle]W-NH2) | > 1000 |
| CCCC[C@H](NC(=O)[C@@H](Cc1ccc(Cl)cc1)NC(=O)[C@H](Cc1cnc[nH]1)NC(C)=O)C(=O)N[C@@H](Cc1c[nH]c2ccccc12)C(N)=O (Ac-H[dPhe(4-Cl)][Nle]W-NH2) | > 1000 |

Each compound was assayed against T2, Melanocortin receptor 3 (assay: Agonist activity at human MC3R expressed in HEK293 cells at 10 uM after 3 mins by cAMP assay relative to MT-2).
Assay type: functional, cell-based
Procedure, shortened: (§1)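 cAMP produced at a single 10 μM peptide concentration, expressed as % of the response to MT-II run as control; 0% accumulation reported as no activity.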

| SMILES | Activity [%] |
| --- | --- |
| CCCC[C@H](NC(=O)[C@@H](Cc1ccc(F)cc1)NC(=O)[C@H](Cc1cnc[nH]1)NC(C)=O)C(=O)N[C@@H](Cc1c[nH]c2ccccc12)C(N)=O (Ac-H[dPhe(4-F)][Nle]W-NH2) | 100 |
| CCCC[C@H](NC(=O)[C@@H](Cc1ccc2ccccc2c1)NC(=O)[C@H](Cc1cnc[nH]1)NC(C)=O)C(=O)N[C@@H](Cc1c[nH]c2ccccc12)C(N)=O (Ac-H[d2Nal][Nle]W-NH2) | 17 |
| CCCC[C@H](NC(=O)[C@@H](Cc1ccc(Cl)cc1)NC(=O)[C@H](Cc1cnc[nH]1)NC(C)=O)C(=O)N[C@@H](Cc1c[nH]c2ccccc12)C(N)=O (Ac-H[dPhe(4-Cl)][Nle]W-NH2) | 87 |

What follows are compounds tested against T3, Melanocyte-stimulating hormone receptor (Homo sapiens, UniProt Q01726) (assay: Agonist activity at human MC1R expressed in HEK293 cells after 3 mins by cAMP assay).
Assay type: functional, cell-based
Target sequence in this assay (Q01726 whole entry): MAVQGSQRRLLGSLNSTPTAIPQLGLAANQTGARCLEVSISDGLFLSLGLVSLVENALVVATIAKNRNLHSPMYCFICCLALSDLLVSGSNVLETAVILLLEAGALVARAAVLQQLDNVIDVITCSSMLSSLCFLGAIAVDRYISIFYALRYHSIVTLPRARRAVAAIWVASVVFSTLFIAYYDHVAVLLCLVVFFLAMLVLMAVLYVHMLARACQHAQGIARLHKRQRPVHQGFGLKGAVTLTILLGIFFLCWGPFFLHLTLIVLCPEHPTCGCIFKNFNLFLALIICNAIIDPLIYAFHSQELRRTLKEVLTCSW

| SMILES | EC50 [nM] |
| --- | --- |
| CCCC[C@H](NC(=O)[C@@H](Cc1ccc(F)cc1)NC(=O)[C@H](Cc1cnc[nH]1)NC(C)=O)C(=O)N[C@@H](Cc1c[nH]c2ccccc12)C(N)=O (Ac-H[dPhe(4-F)][Nle]W-NH2) | 25 |
| CCCC[C@H](NC(=O)[C@@H](Cc1ccc2ccccc2c1)NC(=O)[C@H](Cc1cnc[nH]1)NC(C)=O)C(=O)N[C@@H](Cc1c[nH]c2ccccc12)C(N)=O (Ac-H[d2Nal][Nle]W-NH2) | 418 |
| CCCC[C@H](NC(=O)[C@@H](Cc1ccc(Cl)cc1)NC(=O)[C@H](Cc1cnc[nH]1)NC(C)=O)C(=O)N[C@@H](Cc1c[nH]c2ccccc12)C(N)=O (Ac-H[dPhe(4-Cl)][Nle]W-NH2) | 6.5 |

These compounds were tested against T2, Melanocortin receptor 3 (assay: Displacement of [125I]-[Nle4,d-Phe7]-alpha-MSH from human MC3R expressed in HEK293 cells at 10 uM after 40 mins by gamma counting analysis relative to control).
Assay type: cell-based
Procedure, shortened: (§2)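 Binding efficiency = maximal % displacement of [125I]-NDP-α-MSH observed at 10 μM peptide; 0% displacement at 10 μM scored as no binding.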

| SMILES | %max [%] |
| --- | --- |
| CCCC[C@H](NC(=O)[C@@H](Cc1ccc(F)cc1)NC(=O)[C@H](Cc1cnc[nH]1)NC(C)=O)C(=O)N[C@@H](Cc1c[nH]c2ccccc12)C(N)=O (Ac-H[dPhe(4-F)][Nle]W-NH2) | 13 |
| CCCC[C@H](NC(=O)[C@@H](Cc1ccc2ccccc2c1)NC(=O)[C@H](Cc1cnc[nH]1)NC(C)=O)C(=O)N[C@@H](Cc1c[nH]c2ccccc12)C(N)=O (Ac-H[d2Nal][Nle]W-NH2) | 80 |
| CCCC[C@H](NC(=O)[C@@H](Cc1ccc(Cl)cc1)NC(=O)[C@H](Cc1cnc[nH]1)NC(C)=O)C(=O)N[C@@H](Cc1c[nH]c2ccccc12)C(N)=O (Ac-H[dPhe(4-Cl)][Nle]W-NH2) | 45 |

The compounds below were run against T3, Melanocyte-stimulating hormone receptor (assay: Displacement of [125I]-[Nle4,d-Phe7]-alpha-MSH from human MC1R expressed in HEK293 cells at 10 uM after 40 mins by gamma counting analysis relative to control).
Assay type: cell-based
Procedure, shortened: as §2
Target sequence in this assay (Q01726 whole entry, looked up): as the sequence (Q01726 whole entry) above

| SMILES | %max [%] |
| --- | --- |
| CCCC[C@H](NC(=O)[C@@H](Cc1ccc(F)cc1)NC(=O)[C@H](Cc1cnc[nH]1)NC(C)=O)C(=O)N[C@@H](Cc1c[nH]c2ccccc12)C(N)=O (Ac-H[dPhe(4-F)][Nle]W-NH2) | 33 |
| CCCC[C@H](NC(=O)[C@@H](Cc1ccc2ccccc2c1)NC(=O)[C@H](Cc1cnc[nH]1)NC(C)=O)C(=O)N[C@@H](Cc1c[nH]c2ccccc12)C(N)=O (Ac-H[d2Nal][Nle]W-NH2) | 65 |
| CCCC[C@H](NC(=O)[C@@H](Cc1ccc(Cl)cc1)NC(=O)[C@H](Cc1cnc[nH]1)NC(C)=O)C(=O)N[C@@H](Cc1c[nH]c2ccccc12)C(N)=O (Ac-H[dPhe(4-Cl)][Nle]W-NH2) | 81 |

These compounds were tested against T4, Melanocortin receptor 5 (Homo sapiens, UniProt P33032) (assay: Agonist activity at human MC5R expressed in HEK293 cells at 10 uM after 3 mins by cAMP assay relative to MT-2).
Assay type: functional, cell-based
Procedure, shortened: as §1

T4 sequence (P33032 whole entry): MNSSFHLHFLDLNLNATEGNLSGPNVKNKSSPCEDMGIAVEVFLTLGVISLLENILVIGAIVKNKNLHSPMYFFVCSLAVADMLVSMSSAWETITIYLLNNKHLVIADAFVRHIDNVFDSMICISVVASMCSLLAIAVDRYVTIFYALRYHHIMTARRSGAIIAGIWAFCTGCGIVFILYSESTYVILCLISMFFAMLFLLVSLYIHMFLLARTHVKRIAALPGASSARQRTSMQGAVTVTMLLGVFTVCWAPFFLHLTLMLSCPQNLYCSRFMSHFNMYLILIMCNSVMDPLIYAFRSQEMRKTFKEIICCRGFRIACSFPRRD

| SMILES | Activity [%] |
| --- | --- |
| CCCC[C@H](NC(=O)[C@@H](Cc1ccc(F)cc1)NC(=O)[C@H](Cc1cnc[nH]1)NC(C)=O)C(=O)N[C@@H](Cc1c[nH]c2ccccc12)C(N)=O (Ac-H[dPhe(4-F)][Nle]W-NH2) | 0 |
| CCCC[C@H](NC(=O)[C@@H](Cc1ccc2ccccc2c1)NC(=O)[C@H](Cc1cnc[nH]1)NC(C)=O)C(=O)N[C@@H](Cc1c[nH]c2ccccc12)C(N)=O (Ac-H[d2Nal][Nle]W-NH2) | 0 |
| CCCC[C@H](NC(=O)[C@@H](Cc1ccc(Cl)cc1)NC(=O)[C@H](Cc1cnc[nH]1)NC(C)=O)C(=O)N[C@@H](Cc1c[nH]c2ccccc12)C(N)=O (Ac-H[dPhe(4-Cl)][Nle]W-NH2) | 52 |

Each compound was assayed against T4, Melanocortin receptor 5 (assay: Agonist activity at human MC5R expressed in HEK293 cells after 3 mins by cAMP assay).
Assay type: functional, cell-based

| SMILES | EC50 [nM] |
| --- | --- |
| CCCC[C@H](NC(=O)[C@@H](Cc1ccc(Cl)cc1)NC(=O)[C@H](Cc1cnc[nH]1)NC(C)=O)C(=O)N[C@@H](Cc1c[nH]c2ccccc12)C(N)=O (Ac-H[dPhe(4-Cl)][Nle]W-NH2) | 433 |

What follows are compounds tested against T3, Melanocyte-stimulating hormone receptor (assay: Agonist activity at human MC1R expressed in HEK293 cells at 10 uM after 3 mins by cAMP assay relative to MT-2).
Assay type: functional, cell-based
Procedure, shortened: as §1
Target sequence in this assay (Q01726 whole entry, looked up): as the sequence (Q01726 whole entry) above

| SMILES | Activity [%] |
| --- | --- |
| CCCC[C@H](NC(=O)[C@@H](Cc1ccc(F)cc1)NC(=O)[C@H](Cc1cnc[nH]1)NC(C)=O)C(=O)N[C@@H](Cc1c[nH]c2ccccc12)C(N)=O (Ac-H[dPhe(4-F)][Nle]W-NH2) | 100 |
| CCCC[C@H](NC(=O)[C@@H](Cc1ccc2ccccc2c1)NC(=O)[C@H](Cc1cnc[nH]1)NC(C)=O)C(=O)N[C@@H](Cc1c[nH]c2ccccc12)C(N)=O (Ac-H[d2Nal][Nle]W-NH2) | 100 |
| CCCC[C@H](NC(=O)[C@@H](Cc1ccc(Cl)cc1)NC(=O)[C@H](Cc1cnc[nH]1)NC(C)=O)C(=O)N[C@@H](Cc1c[nH]c2ccccc12)C(N)=O (Ac-H[dPhe(4-Cl)][Nle]W-NH2) | 100 |

These compounds were tested against T4, Melanocortin receptor 5 (assay: Displacement of [125I]-[Nle4,d-Phe7]-alpha-MSH from human MC5R expressed in HEK293 cells at 10 uM after 40 mins by gamma counting analysis relative to control).
Assay type: cell-based
Procedure, shortened: as §2

| SMILES | %max [%] |
| --- | --- |
| CCCC[C@H](NC(=O)[C@@H](Cc1ccc(F)cc1)NC(=O)[C@H](Cc1cnc[nH]1)NC(C)=O)C(=O)N[C@@H](Cc1c[nH]c2ccccc12)C(N)=O (Ac-H[dPhe(4-F)][Nle]W-NH2) | 0 |
| CCCC[C@H](NC(=O)[C@@H](Cc1ccc2ccccc2c1)NC(=O)[C@H](Cc1cnc[nH]1)NC(C)=O)C(=O)N[C@@H](Cc1c[nH]c2ccccc12)C(N)=O (Ac-H[d2Nal][Nle]W-NH2) | 0 |
| CCCC[C@H](NC(=O)[C@@H](Cc1ccc(Cl)cc1)NC(=O)[C@H](Cc1cnc[nH]1)NC(C)=O)C(=O)N[C@@H](Cc1c[nH]c2ccccc12)C(N)=O (Ac-H[dPhe(4-Cl)][Nle]W-NH2) | 0 |

The compounds below were run against T2, Melanocortin receptor 3 (assay: Agonist activity at human MC3R expressed in HEK293 cells after 3 mins by cAMP assay).
Assay type: functional, cell-based

| SMILES | EC50 [nM] |
| --- | --- |
| CCCC[C@H](NC(=O)[C@@H](Cc1ccc(F)cc1)NC(=O)[C@H](Cc1cnc[nH]1)NC(C)=O)C(=O)N[C@@H](Cc1c[nH]c2ccccc12)C(N)=O (Ac-H[dPhe(4-F)][Nle]W-NH2) | 315 |
| CCCC[C@H](NC(=O)[C@@H](Cc1ccc2ccccc2c1)NC(=O)[C@H](Cc1cnc[nH]1)NC(C)=O)C(=O)N[C@@H](Cc1c[nH]c2ccccc12)C(N)=O (Ac-H[d2Nal][Nle]W-NH2) | 255 |
| CCCC[C@H](NC(=O)[C@@H](Cc1ccc(Cl)cc1)NC(=O)[C@H](Cc1cnc[nH]1)NC(C)=O)C(=O)N[C@@H](Cc1c[nH]c2ccccc12)C(N)=O (Ac-H[dPhe(4-Cl)][Nle]W-NH2) | 116 |

The compounds below were run against T3, Melanocyte-stimulating hormone receptor (assay: Displacement of [125I]-[Nle4,d-Phe7]-alpha-MSH from human MC1R expressed in HEK293 cells after 40 mins by gamma counting analysis).
Assay type: cell-based
Target sequence in this assay (Q01726 whole entry): as above

| SMILES | IC50 [nM] |
| --- | --- |
| CCCC[C@H](NC(=O)[C@@H](Cc1ccc(F)cc1)NC(=O)[C@H](Cc1cnc[nH]1)NC(C)=O)C(=O)N[C@@H](Cc1c[nH]c2ccccc12)C(N)=O (Ac-H[dPhe(4-F)][Nle]W-NH2) | 243 |
| CCCC[C@H](NC(=O)[C@@H](Cc1ccc2ccccc2c1)NC(=O)[C@H](Cc1cnc[nH]1)NC(C)=O)C(=O)N[C@@H](Cc1c[nH]c2ccccc12)C(N)=O (Ac-H[d2Nal][Nle]W-NH2) | > 1000 |
| CCCC[C@H](NC(=O)[C@@H](Cc1ccc(Cl)cc1)NC(=O)[C@H](Cc1cnc[nH]1)NC(C)=O)C(=O)N[C@@H](Cc1c[nH]c2ccccc12)C(N)=O (Ac-H[dPhe(4-Cl)][Nle]W-NH2) | 122 |
